The text below walks through data of ChEMBL document CHEMBL1649401, “Synthesis and biophysical evaluation of arylhydrazono-1H-2-indolinones as β-amyloid aggregation inhibitors” (Eur J Med Chem, 2011).

Each structure is given as a SMILES string. Active and inactive are the calls of the source. No cut-off for these calls is given here.

The nature of series [1]: Inhibition of amyloid beta (1 to 40) aggregation at 100 uM after 2 hrs by thioflavin T based fluorometric assay. Summed up: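 Aβ1-40 (HFIP-treated, lyophilized) at 30 μM in PBS (0.01 M, NaCl 0.1 M, pH 7.4) containing 2% HFIP and 10% DMSO. Incubated with inhibitor in triplicate, 2 h at 25 °C. Sample mixed with 25 μM ThT in 0.025 M phosphate pH 6.0, read at ex 440/em 485 nm. % inhibition = 100 − [(Fi − Fb)/F0]×100. Screen at 100 μM.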

Series [2] can be described thus: Inhibition of amyloid beta (1 to 40) aggregation after 2 hrs by thioflavin T based fluorometric assay.
Series [3] can be described thus: Solubility of the compound in aqueous buffer. In kind it is physicochemical.
A short description of series [4]: Inhibition of amyloid beta (1 to 40) aggregation assessed as reduction of exponential phase of thioflavin T fluorescence curve at 5 uM after 3 to 4 days. Summed up: (§1)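 Aβ1-40 (50 μM) incubated alone or with compound in 0.217 M phosphate pH 8.0, 10% ethanol, 37 °C. Aliquots taken at time points over several days and analyzed by ThT fluorescence. Values expressed as percentage of the plateau fluorescence of free aggregation.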

A short description of series [5]: Inhibition of amyloid beta (1 to 40) aggregation assessed as reduction of exponential phase of thioflavin T fluorescence curve at 25 uM after 3 to 4 days. In short, it runs like this: as §1
A short description of series [6]: Inhibition of amyloid beta (1 to 40) aggregation assessed as reduction of exponential phase of thioflavin T fluorescence curve at 100 uM after 3 to 4 days. In short, it runs like this:
as §1

The nature of series [7]: Inhibition of amyloid beta (1 to 40) aggregation assessed as effect on extension of beta-sheet content at 5 uM after 2 days by CD spectroscopy assay. Summed up:
(§2)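 Samples as for TEM: 50 μM Aβ1-40, 0.217 M phosphate pH 8.0, 10% ethanol, 37 °C incubation, aliquots removed over time. Spectra 195–250 nm, 0.1 cm cell, room temperature, 0.1 nm steps, 4 nm bandwidth. Buffer/ethanol (± compound) blank subtracted. Absolute 215 nm ellipticity plotted vs incubation time.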

The nature of series [8]: Inhibition of amyloid beta (1 to 40) aggregation assessed as effect on extension of beta-sheet content at 5 uM up to 8 days by CD spectroscopy assay. Summed up: as §2
Series [9] in a line: Inhibition of amyloid beta (1 to 40) aggregation assessed as loss of beta-sheet structure up to 100 uM after up to 8 days by CD spectroscopy assay. In short, it runs like this:
as §2

The nature of series [10]: Inhibition of amyloid beta (1 to 40) aggregation assessed as loss of stable random coil arrangement of peptide up to 100 uM after up to 8 days by CD spectroscopy assay. In short, it runs like this: as §2
Series [11] can be described thus: Inhibition of amyloid beta (1 to 40) aggregation assessed as inhibition of extended fibrils formation at 5 uM after 7 days by transmission electron microscopic analysis.
Series [12] is described as follows: Inhibition of amyloid beta (1 to 40) aggregation assessed as reduction of autocorrelation function particles size at 5 uM after 3 days by dynamic light-scattering analysis. In short, it runs like this:
(§3)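 Dynamic light scattering at a 173° backscatter angle with a 633 nm laser, cell held at 37 °C. z-averaged hydrodynamic diameter obtained by second-order cumulant analysis and the Stokes–Einstein equation.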

Series [13] is described as follows: Inhibition of amyloid beta (1 to 40) aggregation assessed as delay in formation of fibrils at 5 uM after 12 hrs by dynamic light-scattering analysis. In short, it runs like this: as §3
The nature of series [14]: Inhibition of amyloid beta (1 to 40) aggregation assessed as formation of long and curly fibrils at 5 uM after 7 days by transmission electron microscopic analysis.

As usually defined, the inhibition is the drop in the measured response relative to a control, in per cent. The compound `O=C1Nc2ccccc2/C1=N/Nc1ccccc1Cl` came in with an inhibition in [1] of 44%.
One may read the IC50 as the concentration that inhibits the measured activity by half. A lower IC50 goes with greater potency. Consider `COc1ccc2c(c1)/C(=N/Nc1ccc(C(C)C)cc1)C(=O)N2`, for which, in series [2], the IC50 worked out at 0.4 µM.
`O=C1Nc2ccc(O)cc2/C1=N/Nc1ccccc1` had an inhibition in series [1] of 62%.
The same measure, in the same setting: then `O=C1Nc2ccccc2/C1=N/Nc1cccc([N+](=O)[O-])c1`, with 29%; and `O=C1Nc2ccc(O)cc2/C1=N/Nc1ccc(O)cc1`, with 61%.
For `CC(C)c1ccc(N/N=C2\C(=O)Nc3cc(O)c(O)cc32)cc1`, it took 1.6 µM to reach half-maximal inhibition in series [2] (IC50).
In series [2], `COc1ccc(N/N=C2\C(=O)Nc3ccc(OC)cc32)cc1` yielded a half-inhibitory concentration (IC50) of 3.7 µM.
In turn, `COc1ccc2c(c1)/C(=N/Nc1ccc(C(C)(C)C)cc1)C(=O)N2` showed a half-maximal inhibitory concentration (IC50) in [2] of 15 µM.
In turn, `COc1ccc2c(c1)/C(=N/Nc1cccc(OCc3ccccc3)c1)C(=O)N2` had an inhibition in [1] of 44%.
Take `O=C1Nc2cc(O)ccc2/C1=N/Nc1ccccc1`: the concentration for half-maximal inhibition (IC50) in [2] is 22 µM.
In series [1], `O=C1Nc2ccccc2/C1=N/Nc1cccc(F)c1` yielded an inhibition of 52%.
Consider `O=C1Nc2cc(O)c(O)cc2/C1=N/Nc1cccc(Cl)c1`, for which, in series [2], the half-maximal inhibitory concentration (IC50) amounted to 1.1 µM. The solubility result in series [3] was “soluble”. For the same compound, the inhibition entry in series [4], in series [5], in [6], in series [8], in series [9] and in series [10] was “Active” throughout. For the same compound, the inhibition result in [11], in series [13] and in [14] was “Active” throughout. The inhibition result in series [7] and in [12] was “inactive” throughout.
Consider `COc1ccc(N/N=C2\C(=O)Nc3ccccc32)cc1`, for which, in series [2], inhibition was half-maximal at 13 µM (IC50).
Take `CC(C)c1ccc(N/N=C2\C(=O)Nc3ccccc32)cc1`: the inhibition in series [1] was 64%.
The compound `O=C1Nc2cc(O)c(O)cc2/C1=N/Nc1ccccc1Cl` came in with an IC50 in series [2] of 11 µM.
On to `O=C1Nc2ccc(O)cc2/C1=N/Nc1cccc(Cl)c1`, for which the half-maximal inhibitory concentration (IC50) in series [2] was 18 µM.
In the case of `COc1ccc2c(c1)/C(=N/Nc1ccc(C)cc1)C(=O)N2`, the inhibition in series [1] came out at 29%.
In [2], `CC(C)c1ccc(N/N=C2\C(=O)Nc3ccc(O)cc32)cc1` registered a 50% inhibitory concentration (IC50) of 21 µM.
`COc1ccc2c(c1)/C(=N/Nc1ccc(Cl)cc1)C(=O)N2` came in with an inhibition in series [1] of 43%.
In series [1], `O=C1Nc2ccc([N+](=O)[O-])cc2/C1=N/Nc1ccc(Cl)cc1` gave an inhibition of 12%.
Still for that read-out and setting: then `O=C1Nc2ccc([N+](=O)[O-])cc2/C1=N/Nc1ccccc1`, with 0%.
For the compound `O=C1Nc2cc(O)c(O)cc2/C1=N/Nc1ccccc1`, in [2], the IC50 is 4.3 µM.
Still for that read-out and setting: then `COc1ccc2c(c1)NC(=O)/C2=N\Nc1ccc(C(C)C)cc1`, with 7.1 µM.
On to `O=C1Nc2ccccc2/C1=N/Nc1ccc(Cl)cc1`, for which the inhibition in [1] worked out at 24%.
`CC(C)c1ccc(N/N=C2\C(=O)Nc3cc(O)ccc32)cc1` came in with an IC50 in series [2] of 6 µM.
As to `COc1cc2c(cc1OC)/C(=N/Nc1ccccc1Cl)C(=O)N2`, the inhibition in series [1] is 68%.
The compound `COc1cc2c(cc1OC)/C(=N/Nc1ccccc1)C(=O)N2` showed an inhibition in [1] of 68%.
On the same count and under the same terms, then `COc1ccc2c(c1)/C(=N/Nc1cccc(C(C)(C)C)c1)C(=O)N2`, with 56%.
The compound `O=C1Nc2cc(Cl)c(F)cc2/C1=N/Nc1ccc(Cl)cc1` displayed an inhibition in series [1] of 28%.
`COc1ccc2c(c1)NC(=O)/C2=N\Nc1ccccc1`: inhibition in series [2] was half-maximal at 5.8 µM (IC50).
`O=C1Nc2ccccc2/C1=N/Nc1cccc(Cl)c1` registered an inhibition in series [1] of 39%.
In series [2], `O=C1Nc2cc(O)c(O)cc2/C1=N/Nc1ccc(O)cc1` displayed a half-maximal inhibitory concentration (IC50) of 24 µM.
As for `COc1cc2c(cc1OC)/C(=N/Nc1cccc(Cl)c1)C(=O)N2`, the IC50 in series [2] was found to be 17 µM.
In [2], `COc1cc2c(cc1OC)/C(=N/Nc1ccc(C(C)C)cc1)C(=O)N2` gave an IC50 of 4.4 µM.
In [1], `COc1ccc2c(c1)/C(=N/Nc1ccc(OCc3ccccc3)cc1)C(=O)N2` came in with an inhibition of 20%.
In series [2], `O=C1Nc2ccccc2/C1=N/Nc1ccc(O)cc1` had a half-maximal inhibitory concentration (IC50) of 9.3 µM.
In series [1], `COc1cc2c(cc1OC)/C(=N/Nc1ccc(Cl)cc1)C(=O)N2` yielded an inhibition of 71%.
Compound `COc1ccc2[nH]c(O)c(/N=N/c3ccccc3)c2c1` came in with an inhibition in series [1] of 52%.
For the compound `O=C1Nc2ccccc2/C1=N/Nc1ccc(OC(F)(F)F)cc1`, the inhibition in [1] stood at 57%.
Turning to `O=C1Nc2cc(O)c(O)cc2/C1=N/Nc1ccc(Cl)cc1`, the half-inhibitory concentration (IC50) in series [2] was determined as 17 µM.
In series [2], `COc1ccc(N/N=C2\C(=O)Nc3cc(OC)c(OC)cc32)cc1` had an IC50 of 22 µM.
`COc1ccc2c(c1)/C(=N/Nc1cccc(Cl)c1)C(=O)N2` came in with an inhibition in [1] of 72%.
Same read-out and setting: then `O=C1Nc2ccc(Br)cc2/C1=N/Nc1ccc(Cl)cc1`, with 63%; and `Oc1[nH]c2ccccc2c1/N=N/c1ccccc1`, with 61%.
